From PubChem
Shown are actives, neighbours in structure and some others; about 4.1% of the full set was active somewhere.
T cruzi inh = T. cruzi replication inhibition | T. cruzi beta-gal in NIH3T3, luminescence, 90 h | inhibition, % (test concentration not listed) | 1.4% of 300,000 active | AID 1885;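 active = mean inhibition across valid replicates above about 55%, limit read from the data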;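 also: signal also drops with host cell toxicity which is not excluded here; higher percent means less beta-gal luminescence so fewer parasites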
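Assay system: NIH/3T3 fibroblasts plus reporter T. cruzi. Amount: NIH/3T3 cells, 5,000 per well. Buffer or medium: DMEM, 2% fetal bovine serum. Doses: compound pinned at 50 nL/well, DMSO. Schedule: ≥90 h infection period, 3 h prior cell attachment. Signal: luminescent β-galactosidase signal after 60 min lysis. Read-out: parasite load inhibition, %.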
DNA FID counter = counter-screen for HCV NS3 helicase inhibitors: DNA intercalator displacement; AID 1845; inhibition, % at 7.9 µM; 0.17% of 290,000 active; DNA fluorescent intercalator displacement, fluorescence; in the data active = inhibition above about 37%;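 also: higher means more ethidium bromide displaced from hairpin DNA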
MEKK2wt PB1 HTS = raises or lowers MEK5 binding to wildtype human MEKK2 PB1 domain; bead flow cytometry, Alexa488-MEK5 binding to MEKK2 WT; actives lie on both sides; Q9Y2U5; 1.1% of 290,000 active; binding response (% of control), % at 10 µM; in the data active = binding response below about 67% or above about 130%
MEKK3 PB1 HTS = modulators (inhibitors or enhancers) of MEK5 binding to human MEKK3 PB1 domain; Q99759; bead-based flow cytometry, Alexa488-MEK5 binding to MEKK3; actives lie on both sides; 0 = blocked by unlabeled MEK5, 100 = vehicle; binding response (% of control), % at 10 µM; 1.4% of 290,000 active;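 active = binding response more than 3 SD above or below the average of its plate-row segment, actives on both sides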;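 also: Alexa488 bead fluorescence after subtracting the streptavidin-only scavenger bead signal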
Target sequence (Q99759 whole entry, looked up, the tested form may be a part): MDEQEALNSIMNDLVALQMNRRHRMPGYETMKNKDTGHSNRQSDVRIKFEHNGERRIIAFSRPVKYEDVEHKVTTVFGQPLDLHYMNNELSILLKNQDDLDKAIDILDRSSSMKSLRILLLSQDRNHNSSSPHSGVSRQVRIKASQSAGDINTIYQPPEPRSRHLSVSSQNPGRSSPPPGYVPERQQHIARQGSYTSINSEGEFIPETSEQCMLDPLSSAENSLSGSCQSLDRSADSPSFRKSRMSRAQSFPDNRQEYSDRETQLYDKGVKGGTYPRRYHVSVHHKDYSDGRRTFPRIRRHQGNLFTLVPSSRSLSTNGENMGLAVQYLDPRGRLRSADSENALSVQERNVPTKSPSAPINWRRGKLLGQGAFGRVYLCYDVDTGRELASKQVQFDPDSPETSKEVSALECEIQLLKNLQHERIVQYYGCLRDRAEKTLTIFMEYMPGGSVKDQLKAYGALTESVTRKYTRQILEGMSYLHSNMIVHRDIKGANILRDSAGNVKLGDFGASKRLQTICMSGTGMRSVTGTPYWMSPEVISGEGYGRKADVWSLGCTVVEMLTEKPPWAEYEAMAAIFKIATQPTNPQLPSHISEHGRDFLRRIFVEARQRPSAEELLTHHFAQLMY
HCV NS3 hel inh = HCV NS3 helicase inhibition; 0.56% of 290,000 active; AID 1800; inhibition, % at 10.9 µM; NS3 helicase DNA unwinding, Cy5 molecular beacon fluorescence;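 active = inhibition above the mean of all tested compounds plus 3 SD, set per campaign, cut at about 35% in these data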
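System: NS3 helicase fragment of HCV / Schedule: 1 h at 25 °C / Control set: DMSO alone as 0% and 110 µM thioflavine S as 100% / Reagent: Cy5/quencher beacon DNA duplex and ATP to start / Technique: Cy5 fluorescence / Replication: singlicate / Evaluation: % inhibition of end-to-start signal ratio versus controls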
MEKK2mut PB1 HTS = signal of MEK5 binding to mutant human MEKK2 PB1 domain; bead flow cytometry, Alexa488-MEK5 binding to MEKK2 mutant; percent response, % at 10 µM; 0.35% of 290,000 active; AID 1530; in the data active = percent response above about 24%, passing the limit was not always enough
MEKK2wt confirm = raises or lowers MEK5 binding to wildtype human MEKK2, retest; shares compounds with MEKK3 PB1 HTS; 2.4% of 5,900 active; binding response (% of control), % at 10 µM; bead flow cytometry, Alexa488-MEK5 binding to MEKK2 WT; actives lie on both sides; in the data active = binding response below about 16% or above about 210%; inactive = in between
MEKK2mut-MEK5 = signal of MEK5 binding to mutant human MEKK2, retest; shares compounds with MEKK3 PB1 HTS; bead flow cytometry, Alexa488-MEK5 binding to MEKK2 mutant; percent response, % at 10 µM; 2% of 5,900 active; AID 1893; in the data active = percent response mostly above about 71%, no sharp cut-off; inactive = mostly below about 38%;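 also: higher means compound restores mutant binding toward wildtype level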
MEKK3 confirm = confirmation of inhibitors of MEK5 binding to human MEKK3. AID 1894. binding response (% of control), % at 10 µM. shares compounds with MEKK3 PB1 HTS. 1.8% of 5,900 active. bead flow cytometry, Alexa488-MEK5 binding to MEKK3; hits give low values;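 active = binding response below 72% of control, or above a set upper limit, though filed actives all read lower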;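 also: lower values mean stronger disruption of MEK5 binding to MEKK3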
A number is an active result; . = inactive; / = not tested or not shown; ! = not confirmed by another sample; [ ] = another dose, or the depositor's remark.

SMILES | T cruzi inh | DNA FID counter | MEKK2wt PB1 HTS | MEKK3 PB1 HTS | HCV NS3 hel inh | MEKK2mut PB1 HTS | MEKK2wt confirm | MEKK2mut-MEK5 | MEKK3 confirm
Oc1c(C(Nc2nccs2)c2ccc(C(F)(F)F)cc2)ccc2cccnc12 (stereo unspecified) | . | . | . | . | . | . | / | / | /
CC(NC(=O)C(c1ccccc1)c1ccccc1)C(=O)N1CCCCC1 (stereo unspecified) | . | . | . | . | . | . | / | / | /
Cc1ccc(S(=O)(=O)N2CCC(C(=O)NCCCN3CCCCCC3)CC2)cc1 | . | . | 160 | . | . | . | . | . | .
Cc1cc(C)c[n+](C2=C([O-])c3ccccc3C(=O)/C2=N\S(=O)(=O)c2cccs2)c1 | . | . | . | . | . | . | / | / | /
Cc1ccc(-n2c(C)c(C)c3c(NCCO)ncnc32)cc1 | . | . | . | . | . | . | / | / | /
O=C(CCc1ccccc1Cl)NC1CCCN(c2ccc(C(F)(F)F)cn2)C1 (stereo unspecified) | . | . | . | . | . | . | / | / | /
CC(C)Oc1ccc(CNS(=O)(=O)c2csc(C(N)=O)c2)cc1 | . | . | . | . | . | . | / | / | /
COCCCNCCCCOc1ccc(OCc2ccccc2)cc1 | . | . | . | . | . | . | / | / | /
COc1ccc(-n2c(N)c(-c3nc4ccccc4n3C)sc2=S)cc1 | . | . | . | 69[inhibitor] | . | . | . | . | .
COc1ccc(C(C)=O)cc1CSc1ccc2c(c1)OCCO2 | . | . | . | . | . | . | / | / | /
CN(Cc1ccccc1)CC(O)COc1ccc(CNCCc2cccnc2)cc1 (stereo unspecified) | . | . | 187.0 | . | . | 63.0 | . | . | .
CCn1cc(C=C2C(=O)c3ccccc3C2=O)c2ccccc21 | . | . | 33[inhibitor] | . | . | . | . | . | .
CCCOc1ccc(N2C(=O)CC(NNC(=O)c3ccc(COc4ccccc4)o3)C2=O)cc1 (stereo unspecified) | . | . | . | 142 | . | . | . | . | .
C[C@H](NC(=O)C1CCN(C(=O)[C@H](Cc2ccccc2)NC(=O)OC(C)(C)C)CC1)C(=O)O | . | . | . | . | . | . | / | / | /
CC1CN(S(=O)(=O)c2ccc(C(=O)Nc3nnc(-c4ccccn4)o3)cc2)CC(C)O1 (stereo unspecified) | . | . | . | . | . | . | / | / | /
N/C(Cc1ccc([N+](=O)[O-])cc1)=N\OC(=O)Cc1ccc(Cl)cc1 | . | . | . | 71[inhibitor] | . | . | . | . | .
Cn1c(=S)[nH]c(=O)c2ncc(=O)[nH]c21 | . | . | . | . | . | . | / | / | /
Cc1ccc(NC(=O)CSc2nc(=O)n(Cc3ccncc3)c3c2CCC3)c(C)c1 | . | / | / | / | / | / | / | / | /
N=c1sccn1CC(=O)Nc1ccccc1Sc1ccccc1 | . | . | 178 | 156 | . | . | . | . | .
CN(Cc1ncc[nH]1)Cc1cn(-c2ccccc2)nc1-c1ccc2c(c1)OCO2 | . | . | . | . | . | . | / | / | /
N=c1n(CC(=O)c2ccc([N+](=O)[O-])cc2)c2ccccc2n1Cc1ccc(Cl)cc1 | . | . | 138 | . | . | . | . | . | .
Cc1ccc(NC2=C/C(=N/S(=O)(=O)c3cccs3)c3ccccc3C2=O)cc1C | . | . | . | . | . | . | / | / | /
Cc1[nH]c2ccccc2c1C(=O)COC(=O)Cn1cnc2ccccc21 | . | . | . | . | . | 55.0 | . | . | .
NNC(=O)c1oc2ccccc2c1-n1cccc1 | . | . | . | 143 | . | . | . | . | .
CCCCn1c(SCC(=O)Nc2nc(C)cs2)nnc1-c1cccnc1 | . | . | 1.0[inhibitor] | 1.0[inhibitor] | . | . | . | . | .
SMILES | T cruzi inh | DNA FID counter | MEKK2wt PB1 HTS | MEKK3 PB1 HTS | HCV NS3 hel inh | MEKK2mut PB1 HTS | MEKK2wt confirm | MEKK2mut-MEK5 | MEKK3 confirm
CCCCN1C(=O)C(=O)N(CC(=O)NC2CCCc3ccccc32)C1=O (stereo unspecified) | . | . | . | . | . | . | / | / | /
O=C1c2ccccc2N2C(=O)c3ccccc3C2N1Cc1ccccc1 (stereo unspecified) | . | . | . | 130.0 | . | . | . | . | .
Cc1ccc(S(=O)(=O)c2cccc(S(=O)(=O)N3CCOCC3)c2)cc1S(=O)(=O)N1CCOCC1 | . | . | 2.0[inhibitor] | 2.0[inhibitor] | . | . | . | . | .
Cc1ccccc1CN1CCN(C(=O)CC(C)C)CC1 | . | . | . | . | . | . | / | / | /
O=C1C(Nc2ccccc2)=C(N2CCCCC2)C(=O)c2ccccc21 | . | . | . | . | . | . | / | / | /
Cc1cccc[n+]1CC(=O)c1ccc(NC(=O)c2ccccc2)cc1 | . | . | . | . | . | . | / | / | /
CC(C)(CC(=O)O)CC(=O)NNc1ncccc1C#N | . | . | . | . | . | . | / | / | /
O=C(Cc1ccccc1Cl)Nc1ccc(S(=O)(=O)Nc2nccs2)cc1 | . | . | . | . | . | . | / | / | /
Cc1csc(-c2cnn(-c3ccccc3)c2NC(=O)c2ccccc2)n1 | . | . | 1.0[inhibitor] | 1.0[inhibitor] | . | . | . | . | .
c1cnn(-c2cncc(-n3cccn3)n2)c1 | . | . | . | . | . | . | / | / | /
C#CCOc1c(Br)cc(/C=N/O)cc1OCC | . | . | . | . | . | . | / | / | /
COc1ccc(-c2oc3ncnc(NCCCN(C)C)c3c2-c2ccc(OC)cc2)cc1 | . | . | 171 | . | . | 30 | . | . | .
COc1ccc(/C=N/NC(=S)NC2CCS(=O)(=O)C2)cc1OC (stereo unspecified) | . | . | . | 123.0 | . | . | . | . | .
CCCC(C)NC(=O)Cc1ccc(Br)cc1 (stereo unspecified) | . | . | . | 140 | . | . | . | . | .
CCC(=O)N1CCc2cc(S(=O)(=O)NCCC(=O)N3CCN(c4cccc(C)c4)C(C)C3)ccc21 (stereo unspecified) | . | . | . | . | . | . | / | / | /
O=C([C@@H]1CC=C[C@@H]2CCN(C3CC3)C(=O)[C@@H]21)N1CCN(c2ccccc2)CC1 | . | / | . | 80.0[inhibitor] | / | . | . | . | .
CCN(CC(=O)NCc1cccs1)C(=O)c1ccc(S(=O)(=O)Nc2ccccc2C)cc1 | . | / | / | / | / | / | / | / | /
CCc1cc(C(=O)N=Nc2c(O)[nH]c3c(Br)cc(Br)cc23)c2ccccc2n1 | . | . | . | 139 | . | . | . | . | .
O=C(CC1CCCCC1)NCc1ccccn1 | . | . | . | 122 | . | . | . | . | .
CCOC(=O)c1sc(NC(=O)CSc2nc3c(c(=O)n2-c2ccc(C)cc2)SCC3)c(C(=O)OCC)c1C | . | . | . | 71.0[inhibitor] | . | . | . | . | .
O=C(Nc1ccc(Cl)cc1)Nc1ccc2c(c1)N1CCN=C1S2 | . | . | 141 | . | . | . | . | . | .
